Assays:
Format in all cases: functional
Pseudomonas aeruginosa [1] = assay: Potentiation of moxifloxacin-induced antibacterial activity against MDR/XDR Pseudomonas aeruginosa isolate PA260-97103 harboring GyrA T83I mutant assessed as fold reduction in moxifloxacin MIC at 7.5 uM incubated for 18 hrs by broth microdilution method
Summary of the method: (§1)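 CLSI broth microdilution. Overnight cultures were set to 0.5 McFarland in saline, diluted 1:50 in Mueller-Hinton broth to a final 5 × 10^5 CFU/mL, and incubated 18 h at 37 °C against 2-fold antibiotic dilutions. A fixed adjuvant level was present throughout. MIC = lowest concentration with no visible turbidity, confirmed at 590 nm. Potentiation = fold drop in antibiotic MIC versus antibiotic alone.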

Pseudomonas aeruginosa [2] = assay: Potentiation of moxifloxacin-induced antibacterial activity against MDR/XDR Pseudomonas aeruginosa isolate PA264-104354 harboring GyrA T83I mutant assessed as fold reduction in moxifloxacin MIC at 7.5 uM incubated for 18 hrs by broth microdilution method; summary of the method: as §1
Pseudomonas aeruginosa [3] = assay: Potentiation of moxifloxacin-induced antibacterial activity against MDR/XDR Pseudomonas aeruginosa isolate 91433 devoid of GyrA T83I mutant assessed as fold reduction in moxifloxacin MIC at 7.5 uM incubated for 18 hrs by broth microdilution method; summary of the method: as §1
Pseudomonas aeruginosa [4] = assay: Potentiation of minocycline-induced antibacterial activity against MDR/XDR Pseudomonas aeruginosa isolate PA262-101856 harboring GyrA T83I mutant assessed as fold reduction in minocycline MIC at 7.5 uM incubated for 18 hrs by broth microdilution method
Pseudomonas aeruginosa [5] = assay: Potentiation of minocycline-induced antibacterial activity against MDR/XDR Pseudomonas aeruginosa isolate 100036 harboring GyrA T83I mutant assessed as fold reduction in minocycline MIC at 7.5 uM incubated for 18 hrs by broth microdilution method
Pseudomonas aeruginosa [6] = assay: Potentiation of minocycline-induced antibacterial activity against MDR/XDR Pseudomonas aeruginosa isolate 101885 harboring GyrA T83I mutant assessed as fold reduction in minocycline MIC at 7.5 uM incubated for 18 hrs by broth microdilution method
Pseudomonas aeruginosa [7] = assay: Potentiation of rifampicin-induced antibacterial activity against MDR/XDR Pseudomonas aeruginosa isolate 100036 harboring GyrA T83I mutant assessed as fold reduction in rifampicin MIC at 7.5 uM incubated for 18 hrs by broth microdilution method; summary of the method: as §1
Pseudomonas aeruginosa [8] = assay: Potentiation of rifampicin-induced antibacterial activity against MDR/XDR Pseudomonas aeruginosa isolate 101243 devoid of GyrA T83I mutant assessed as fold reduction in rifampicin MIC at 7.5 uM incubated for 18 hrs by broth microdilution method; summary of the method: as §1
Pseudomonas aeruginosa [9] = assay: Potentiation of minocycline-induced antimicrobial activity against MDR/XDR Pseudomonas aeruginosa isolate 101885 harboring GyrA Thr83Ile mutant assessed as minocycline MIC50 incubated for 18 hrs by broth microdilution method (reference value: 16 microg/ml); settings: isolate 101885, 18 h
Pseudomonas aeruginosa [10] = assay: Potentiation of rifampicin-induced antimicrobial activity against MDR/XDR Pseudomonas aeruginosa isolate 101885 harboring GyrA Thr83Ile mutant assessed as rifampicin MIC50 incubated for 18 hrs by broth microdilution method (reference value: 8 microg/ml); settings: isolate 101885, 18 h
Pseudomonas aeruginosa [11] = assay: Potentiation of rifampicin-induced antimicrobial activity against MDR/XDR Pseudomonas aeruginosa isolate PA264-104354 harboring GyrA Thr83Ile mutant assessed as rifampicin MIC50 incubated for 18 hrs by broth microdilution method (reference value: 8 microg/ml); settings: isolate PA264-104354, 18 h
Pseudomonas aeruginosa [12] = assay: Potentiation of rifampicin-induced antimicrobial activity against MDR/XDR Pseudomonas aeruginosa isolate 91433 devoid of GyrA Thr83Ile mutant assessed as rifampicin MIC50 incubated for 18 hrs by broth microdilution method (reference value: 8 microg/ml); settings: isolate 91433, 18 h
Acinetobacter baumannii [13] = assay: Potentiation of rifampicin-induced antibacterial activity against multidrug-resistant Acinetobacter baumannii AB030 assessed as fold reduction in rifampicin MIC at 7.5 uM incubated for 18 hrs by broth dilution method; summary of the method: as §1
Acinetobacter baumannii [14] = assay: Synergistic antibacterial activity against multidrug-resistant Acinetobacter baumannii ATCC 17978 assessed as fractional inhibitory concentration index in presence of minocycline incubated for 18 hrs by broth dilution method
Klebsiella pneumoniae = assay: Antimicrobial activity against Klebsiella pneumoniae 113250 incubated for 18 hrs by broth dilution method; settings: Klebsiella pneumoniae, 113250, 18 h
Summary of the method: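 CLSI broth microdilution. Overnight cultures were adjusted to 0.5 McFarland in saline, diluted 1:50 in Mueller-Hinton broth, and inoculated at a final 5 × 10^5 CFU/mL. Compounds were tested as 2-fold serial dilutions and incubated 18 h at 37 °C. MIC was the lowest concentration with no visible turbidity, confirmed by absorbance at 590 nm.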

Acinetobacter baumannii [15] = assay: Synergistic antibacterial activity against multidrug-resistant Acinetobacter baumannii AB110193 assessed as fractional inhibitory concentration index in presence of minocycline incubated for 18 hrs by broth dilution method
Escherichia coli [16] = assay: Synergistic antibacterial activity against Escherichia coli ATCC 25922 assessed as fractional inhibitory concentration index in presence of minocycline incubated for 18 hrs by broth dilution method
Summary of the method: (§2)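 Checkerboard titration of the adjuvant against the antibiotic, run under the CLSI microdilution conditions (MHB, 5 × 10^5 CFU/mL, 18 h, 37 °C). Each agent's FIC is its MIC in combination divided by its MIC alone; FICI is the sum of the two FICs. FICI ≤0.5 was read as synergy, >0.5–4.0 as no interaction, and >4.0 as antagonism.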

Escherichia coli [17] = assay: Synergistic antibacterial activity against Escherichia coli 94474 assessed as fractional inhibitory concentration index in presence of rifampicin incubated for 18 hrs by broth dilution method; summary of the method: as §2
Escherichia coli [18] = assay: Synergistic antibacterial activity against Escherichia coli 107115 assessed as fractional inhibitory concentration index in presence of minocycline incubated for 18 hrs by broth dilution method; summary of the method: as §2
Acinetobacter baumannii [19] = assay: Potentiation of minocycline-induced antibacterial activity against […] Acinetobacter baumannii ATCC 17978 assessed as fold reduction in minocycline MIC at 4.1 uM incubated for 18 hrs by broth dilution method; summary of the method: as §1
Pseudomonas aeruginosa [20] = assay: Potentiation of rifampicin-induced bactericidal activity in MDR/XDR Pseudomonas aeruginosa isolate PA259-96918 harboring GyrA T83I mutant assessed as complete eradication of bacteria at 4 ug/ml incubated for 4 hrs in presence of 1 to 4 ug/ml rifampicin by time kill curve assay
Summary of the method: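 Time-kill assay against XDR P. aeruginosa PA259. Overnight culture adjusted to 0.5 McFarland in saline, diluted 1:50 in LB. Incubated at 37 °C for 24 h with rifampicin and adjuvant, alone or combined at various concentrations. Aliquots taken at intervals, serially diluted in PBS and plated on LB agar. Colonies counted after 20 h at 37 °C. Untreated cells as control.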

Pseudomonas aeruginosa [21] = assay: Potentiation of ciprofloxacin-induced antibacterial activity against MDR/XDR Pseudomonas aeruginosa isolate 91433 devoid of GyrA T83I mutant assessed as fold reduction in ciprofloxacin MIC at 9 uM incubated for 18 hrs by broth microdilution method
Pseudomonas aeruginosa [22] = assay: Potentiation of minocycline-induced antibacterial activity against MDR/XDR Pseudomonas aeruginosa isolate 101885 harboring GyrA T83I mutant assessed as fold reduction in minocycline MIC at 9 uM incubated for 18 hrs by broth microdilution method

COc1c(N2C[C@@H]3CCCN(CCCCCCCCCCCCO[C@@H]4[C@@H](O)[C@H](N)C[C@H](N)[C@H]4O[C@H]4O[C@H](CN)[C@@H](O)C[C@H]4N)[C@@H]3C2)c(F)cc2c(=O)c(C(=O)O)cn(C3CC3)c12.Cl.Cl.Cl.Cl.Cl
fold change (FC) (Pseudomonas aeruginosa [1]): 64
fold change (FC) (Pseudomonas aeruginosa [2]): 16
fold change (FC) (Pseudomonas aeruginosa [3]): 16
fold change (FC) (Pseudomonas aeruginosa [4]): 32
fold change (FC) (Pseudomonas aeruginosa [5]): 32
fold change (FC) (Pseudomonas aeruginosa [6]): 16
fold change (FC) (Pseudomonas aeruginosa [7]): 256
fold change (FC) (Pseudomonas aeruginosa [8]): 32
MIC50 (Pseudomonas aeruginosa [9]): 0.5 µg/mL
MIC50 (Pseudomonas aeruginosa [10]): 0.06 µg/mL
MIC50 (Pseudomonas aeruginosa [11]): 0.06 µg/mL
MIC50 (Pseudomonas aeruginosa [12]): 0.06 µg/mL
fold change (FC) (Acinetobacter baumannii [13]): 32

Cl.Cl.Cl.Cl.Cl.NC[C@H]1O[C@H](O[C@H]2[C@H](OCCCCCCCCCCCCN3CCN(c4cc5c(cc4F)c(=O)c(C(=O)O)cn5C4CC4)CC3)[C@@H](O)[C@H](N)C[C@@H]2N)[C@H](N)C[C@@H]1O
fractional inhibitory concentration index (FICI) (Acinetobacter baumannii [14]): 0.52
MIC (Klebsiella pneumoniae): 128 µg/mL
fractional inhibitory concentration index (FICI) (Acinetobacter baumannii [15]): >1
fractional inhibitory concentration index (FICI) (Escherichia coli [16]): 0.504
fractional inhibitory concentration index (FICI) (Escherichia coli [17]): 0.004 - 0.035
fractional inhibitory concentration index (FICI) (Escherichia coli [18]): 0.133
fold change (FC) (Acinetobacter baumannii [19]): 2
Activity (Pseudomonas aeruginosa [20]): 100%

Cl.Cl.Cl.Cl.Cl.Cl.NC[C@H]1O[C@H](O[C@H]2[C@H](OCCCCCCCCCCN3CCN(Cc4cccc5ccccc45)CC3)[C@@H](O)[C@H](N)C[C@@H]2N)[C@H](N)C[C@@H]1O
fold change (FC) (Pseudomonas aeruginosa [21]): 8
fold change (FC) (Pseudomonas aeruginosa [22]): 64
